Experiments:
Mus musculus [1] = species: Mus musculus; assay: Tested for biodistribution of compound at 1 min in mice blood; assay type: ADME, organism-based; settings: in vivo
Outline: (§1)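 Male Swiss albino mice, at least five per group, received 0.1 mL (2-3 μCi) of HPLC-purified 99mTc complex reconstituted in 50% methanol by tail vein. They were killed by cardiectomy under light ether anesthesia at set times (1-60 min pi). Organs were weighed and γ-counted against a 1% injected-dose standard to give % dose/organ. Blood and muscle were taken as 7% and 43% of body weight.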

Mus musculus [2] = species: Mus musculus; assay: Tested for biodistribution of compound at 30 min in mice brain; assay type: ADME, organism-based; settings: in vivo, 0.5 h; outline: as §1
Mus musculus [3] = species: Mus musculus; assay: Tested for biodistribution of compound at 60 min in mice muscle; assay type: ADME, organism-based, Muscle tissue; settings: in vivo, 1 h
Outline: (§2)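 Male Swiss albino mice, at least five per group, received HPLC-purified 99mTc complex by tail vein. The complex was reconstituted in 50% methanol (0.1 mL, 2-3 μCi). Mice were killed by cardiectomy under light ether at 1-60 min pi. Organs were weighed and γ-counted against a 1% injected-dose standard to give % dose/organ. Blood and muscle were taken as 7% and 43% of body weight.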

Mus musculus [4] = species: Mus musculus; assay: Tested for biodistribution of compound at 30 min in mice intestine; assay type: ADME, organism-based; settings: in vivo, 0.5 h; outline: as §1
Mus musculus [5] = species: Mus musculus; assay: Tested for biodistribution of compound at 60 min in mice kidney; assay type: ADME, organism-based; settings: in vivo, 1 h; outline: as §2
Mus musculus [6] = species: Mus musculus; assay: Tested for biodistribution of compound at 5 min in mice iver; assay type: ADME, organism-based, Liver; settings: in vivo; outline: as §2
Mus musculus [7] = species: Mus musculus; assay: Tested for biodistribution of compound at 5 min in mice brain; assay type: ADME, organism-based; settings: in vivo; outline: as §2
Mus musculus [8] = species: Mus musculus; assay: Tested for biodistribution of compound at 1 min in mice muscle; assay type: ADME, organism-based, Muscle tissue; settings: in vivo; outline: as §1
Mus musculus [9] = species: Mus musculus; assay: Tested for biodistribution of compound at 5 min in mice heart; assay type: ADME, organism-based; settings: in vivo; outline: as §2
Mus musculus [10] = species: Mus musculus; assay: Tested for biodistribution of compound at 60 min in mice stomach; assay type: ADME, organism-based; settings: in vivo, 1 h; outline: as §2
Mus musculus [11] = species: Mus musculus; assay: Tested for biodistribution of compound at 10 min in mice blood; assay type: ADME, organism-based; settings: in vivo; outline: as §1
Mus musculus [12] = species: Mus musculus; assay: Tested for biodistribution of compound at 30 min in mice heart; assay type: ADME, organism-based; settings: in vivo, 0.5 h; outline: as §1
Mus musculus [13] = species: Mus musculus; assay: Tested for biodistribution of compound at 1 min in mice stomach; assay type: ADME, organism-based; settings: in vivo; outline: as §1
Mus musculus [14] = species: Mus musculus; assay: Tested for biodistribution of compound at 10 min in mice kidney; assay type: ADME, organism-based; settings: in vivo; outline: as §1
Mus musculus [15] = species: Mus musculus; assay: Tested for biodistribution of compound at 1 min in mice brain; assay type: ADME, organism-based; settings: in vivo; outline: as §1
Mus musculus [16] = species: Mus musculus; assay: Tested for biodistribution of compound at 30 min in mice spleen; assay type: ADME, organism-based; settings: in vivo, 0.5 h; outline: as §1
Mus musculus [17] = species: Mus musculus; assay: Tested for biodistribution of compound at 1 min in mice heart; assay type: ADME, organism-based; settings: in vivo; outline: as §1
Mus musculus [18] = species: Mus musculus; assay: Tested for biodistribution of compound at 1 min in mice kidney; assay type: ADME, organism-based; settings: in vivo; outline: as §1
Mus musculus [19] = species: Mus musculus; assay: Tested for biodistribution of compound at 60 min in mice blood; assay type: ADME, organism-based; settings: in vivo, 1 h; outline: as §2
Mus musculus [20] = species: Mus musculus; assay: Tested for biodistribution of compound at 10 min in mice spleen; assay type: ADME, organism-based; settings: in vivo; outline: as §1
Mus musculus [21] = species: Mus musculus; assay: Tested for biodistribution of compound at 30 min in mice kidney; assay type: ADME, organism-based; settings: in vivo, 0.5 h; outline: as §1
Mus musculus [22] = species: Mus musculus; assay: Tested for biodistribution of compound at 60 min in mice spleen; assay type: ADME, organism-based; settings: in vivo, 1 h; outline: as §2
Mus musculus [23] = species: Mus musculus; assay: Tested for biodistribution of compound at 30 min in mice stomach; assay type: ADME, organism-based; settings: in vivo, 0.5 h; outline: as §1
Mus musculus [24] = species: Mus musculus; assay: Tested for biodistribution of compound at 60 min in mice heart; assay type: ADME, organism-based; settings: in vivo, 1 h; outline: as §2
Mus musculus [25] = species: Mus musculus; assay: Tested for biodistribution of compound at 10 min in mice intestine; assay type: ADME, organism-based; settings: in vivo; outline: as §1
Mus musculus [26] = species: Mus musculus; assay: Tested for biodistribution of compound at 10 min in mice stomach; assay type: ADME, organism-based; settings: in vivo; outline: as §1
Mus musculus [27] = species: Mus musculus; assay: Tested for biodistribution of compound at 30 min in mice iver; assay type: ADME, organism-based, Liver; settings: in vivo, 0.5 h; outline: as §1
Mus musculus [28] = species: Mus musculus; assay: Tested for biodistribution of compound at 10 min in mice lungs; assay type: ADME, organism-based, Lung; settings: in vivo; outline: as §1
Mus musculus [29] = species: Mus musculus; assay: Tested for biodistribution of compound at 5 min in mice stomach; assay type: ADME, organism-based; settings: in vivo; outline: as §2
Mus musculus [30] = species: Mus musculus; assay: Tested for biodistribution of compound at 10 min in mice muscle; assay type: ADME, organism-based, Muscle tissue; settings: in vivo; outline: as §1
Mus musculus [31] = species: Mus musculus; assay: Tested for biodistribution of compound at 30 min in mice urine; assay type: ADME, organism-based; settings: in vivo, 0.5 h; outline: as §1
Mus musculus [32] = species: Mus musculus; assay: Tested for biodistribution of compound at 10 min in mice urine; assay type: ADME, organism-based; settings: in vivo; outline: as §1
Mus musculus [33] = species: Mus musculus; assay: Tested for biodistribution of compound at 5 min in mice kidney; assay type: ADME, organism-based; settings: in vivo; outline: as §2
Mus musculus [34] = species: Mus musculus; assay: Tested for biodistribution of compound at 5 min in mice lungs; assay type: ADME, organism-based, Lung; settings: in vivo; outline: as §2
Mus musculus [35] = species: Mus musculus; assay: Tested for biodistribution of compound at 60 min in mice urine; assay type: ADME, organism-based; settings: in vivo, 1 h; outline: as §2
Mus musculus [36] = species: Mus musculus; assay: Tested for biodistribution of compound at 5 min in mice spleen; assay type: ADME, organism-based; settings: in vivo; outline: as §2
Mus musculus [37] = species: Mus musculus; assay: Tested for biodistribution of compound at 60 min in mice intestine; assay type: ADME, organism-based; settings: in vivo, 1 h; outline: as §2
Mus musculus [38] = species: Mus musculus; assay: Tested for biodistribution of compound at 1 min in mice liver; assay type: ADME, organism-based; settings: in vivo; outline: as §1
Mus musculus [39] = species: Mus musculus; assay: Tested for biodistribution of compound at 60 min in mice lungs; assay type: ADME, organism-based, Lung; settings: in vivo, 1 h; outline: as §2
Mus musculus [40] = species: Mus musculus; assay: Tested for biodistribution of compound at 1 min in mice intestine; assay type: ADME, organism-based; settings: in vivo; outline: as §1
Mus musculus [41] = species: Mus musculus; assay: Tested for biodistribution of compound at 10 min in mice heart; assay type: ADME, organism-based; settings: in vivo; outline: as §1
Mus musculus [42] = species: Mus musculus; assay: Tested for biodistribution of compound at 5 min in mice intestine; assay type: ADME, organism-based; settings: in vivo; outline: as §2
Mus musculus [43] = species: Mus musculus; assay: Tested for biodistribution of compound at 30 min in mice lungs; assay type: ADME, organism-based, Lung; settings: in vivo, 0.5 h; outline: as §1
Mus musculus [44] = species: Mus musculus; assay: Tested for biodistribution of compound at 10 min in mice brain; assay type: ADME, organism-based; settings: in vivo; outline: as §1
Mus musculus [45] = species: Mus musculus; assay: Tested for biodistribution of compound at 1 min in mice lungs; assay type: ADME, organism-based, Lung; settings: in vivo; outline: as §1
Mus musculus [46] = species: Mus musculus; assay: Tested for biodistribution of compound at 30 min in mice muscle; assay type: ADME, organism-based, Muscle tissue; settings: in vivo, 0.5 h; outline: as §1
Mus musculus [47] = species: Mus musculus; assay: Tested for biodistribution of compound at 30 min in mice blood; assay type: ADME, organism-based; settings: in vivo, 0.5 h; outline: as §1
Mus musculus [48] = species: Mus musculus; assay: Tested for biodistribution of compound at 10 min in mice iver; assay type: ADME, organism-based, Liver; settings: in vivo; outline: as §1
Mus musculus [49] = species: Mus musculus; assay: Tested for biodistribution of compound at 5 min in mice muscle; assay type: ADME, organism-based, Muscle tissue; settings: in vivo; outline: as §2
Mus musculus [50] = species: Mus musculus; assay: Tested for biodistribution of compound at 60 min in mice brain; assay type: ADME, organism-based; settings: in vivo, 1 h; outline: as §2
Mus musculus [51] = species: Mus musculus; assay: Tested for biodistribution of compound at 5 min in mice blood; assay type: ADME, organism-based; settings: in vivo; outline: as §2
Mus musculus [52] = species: Mus musculus; assay: Tested for biodistribution of compound at 60 min in mice iver; assay type: ADME, organism-based, Liver; settings: in vivo, 1 h; outline: as §2
Mus musculus [53] = species: Mus musculus; assay: Tested for biodistribution of compound at 1 min in mice spleen; assay type: ADME, organism-based; settings: in vivo; outline: as §1

## [4-methoxythio)phenolato][N,N-bis(2-mercaptoethyl)-2-(ethylthio)ethylamine] oxotechnetium
Mus musculus [1]
  Dose/organ: 5.77%
Mus musculus [2]
  Dose/organ: 0.39%
Mus musculus [3]
  Dose/organ: 5.27%
Mus musculus [4]
  Dose/organ: 43.12%
Mus musculus [5]
  Dose/organ: 0.54%
Mus musculus [6]
  Dose/organ: 16.97%
Mus musculus [7]
  Dose/organ: 2.43%
Mus musculus [8]
  Dose/organ: 34.39%
Mus musculus [9]
  Dose/organ: 0.59%
Mus musculus [10]
  Dose/organ: 1.1%
Mus musculus [11]
  Dose/organ: 1.24%
Mus musculus [12]
  Dose/organ: 0.11%
Mus musculus [13]
  Dose/organ: 0.35%
Mus musculus [14]
  Dose/organ: 1.76%
Mus musculus [15]
  Dose/organ: 3.68%
Mus musculus [16]
  Dose/organ: 0.06%
Mus musculus [17]
  Dose/organ: 4.02%
Mus musculus [18]
  Dose/organ: 2.3%
Mus musculus [19]
  Dose/organ: 0.79%
Mus musculus [20]
  Dose/organ: 0.16%
Mus musculus [21]
  Dose/organ: 1.04%
Mus musculus [22]
  Dose/organ: 0.03%
Mus musculus [23]
  Dose/organ: 0.37%
Mus musculus [24]
  Dose/organ: 0.05%
Mus musculus [25]
  Dose/organ: 15.44%
Mus musculus [26]
  Dose/organ: 1.02%
Mus musculus [27]
  Dose/organ: 24.36%
Mus musculus [28]
  Dose/organ: 1.05%
Mus musculus [29]
  Dose/organ: 0.73%
Mus musculus [30]
  Dose/organ: 20.29%
Mus musculus [31]
  Dose/organ: 0.77%
Mus musculus [32]
  Dose/organ: 0.27%
Mus musculus [33]
  Dose/organ: 2.45%
Mus musculus [34]
  Dose/organ: 1.52%
Mus musculus [35]
  Dose/organ: 1.79%
Mus musculus [36]
  Dose/organ: 0.21%
Mus musculus [37]
  Dose/organ: 44.3%
Mus musculus [38]
  Dose/organ: 3.58%
Mus musculus [39]
  Dose/organ: 0.26%
Mus musculus [40]
  Dose/organ: 4.14%
Mus musculus [41]
  Dose/organ: 0.31%
Mus musculus [42]
  Dose/organ: 9.31%
Mus musculus [43]
  Dose/organ: 0.52%
Mus musculus [44]
  Dose/organ: 1.57%
Mus musculus [45]
  Dose/organ: 5.25%
Mus musculus [46]
  Dose/organ: 10.41%
Mus musculus [47]
  Dose/organ: 0.8%
Mus musculus [48]
  Dose/organ: 24.79%
Mus musculus [49]
  Dose/organ: 25.57%
Mus musculus [50]
  Dose/organ: 0.15%
Mus musculus [51]
  Dose/organ: 1.66%
Mus musculus [52]
  Dose/organ: 18.03%
Mus musculus [53]
  Dose/organ: 0.06%

From ChEMBL document CHEMBL1127344, “Tridentate ligands containing the SNS donor atom set as a novel backbone for the development of technetium brain-imaging agents” (J Med Chem, 1994)
